{"data": "Measured values from different studies", "target": "Casein kinase II subunit alpha (CSNK2A1, Homo sapiens, UniProt P68400)"}
{"Compound": "COc1cc(-c2cn(C3CCc4c(F)cccc4N(CC(F)(F)F)C3=O)nn2)ccc1-n1cnc(C)c1 (centres unmarked)", "read-out": "cell-free assay", "technique": "competition with immobilised ligand", "concentration": "1 µM", "remaining binding": "100%"}
{"Compound": "O=C(NCCCN1CCOCC1)c1ccc(Nc2ncc(Cl)c(-c3ccc(Cl)s3)n2)cc1", "read-out": "binding", "technique": "competition with immobilised ligand", "concentration": "1 µM", "remaining binding": "4%"}
{"Compound": "C[C@@H](c1ccc(-n2cnc3c(N)ncnc32)cc1)N1CCc2nn(C)c(Cc3ccccc3)c2C1=O", "read-out": "binding", "technique": "competition with immobilised ligand", "concentration": "0.1 µM", "remaining binding": "73%"}
{"Compound": "CC(=O)c1c(NS(C)(=O)=O)c2cc(-c3ccc(Cl)cc3)c(-c3ccc(Cl)cc3Cl)nc2n(C)c1=O", "read-out": "cell-free assay", "technique": "competition with immobilised ligand", "concentration": "1 µM", "remaining binding": "92%"}
{"Compound": "F[C@@H]1CCN(c2nccc(-c3cnn4ncccc34)n2)C1", "read-out": "binding", "concentration": "1 µM", "remaining binding": "58%"}
{"Compound": "O=C(c1ccc(Nc2nccc(-c3cc4ccccc4s3)n2)cc1)N1CCC(N2CCCC2)CC1", "read-out": "binding", "technique": "competition with immobilised ligand", "concentration": "1 µM", "remaining binding": "23%"}
{"Compound": "c1cncc(-c2cccc(Nc3nccc(NC4CCCCC4)n3)c2)c1", "read-out": "binding", "technique": "competition with immobilised ligand", "concentration": "10 µM", "remaining binding": "72%"}
{"Compound": "C=CC(=O)N1CCC(C(=O)NCC(=O)N2CCN(c3nc(-c4cnc(N)nc4C(F)F)nc(N4CCOCC4)n3)CC2)CC1", "read-out": "binding", "technique": "competition with immobilised ligand", "concentration": "1 µM", "remaining binding": "75%"}
{"Compound": "CCC(=O)N[C@H]1CC[C@@H](C(=O)N(C)c2ccc(-c3nc4ccccc4o3)cc2)C1", "read-out": "cell-free assay", "technique": "competition with immobilised ligand", "concentration": "1 µM", "remaining binding": "74%"}
{"Compound": "O=C(Nc1c[nH]nc1C(=O)NC1CCNCC1)c1cc(F)cc(F)c1", "read-out": "binding", "technique": "competition with immobilised ligand", "concentration": "1 µM", "remaining binding": "100%"}
{"Compound": "CN(CCCC(F)(F)F)c1nccc(-c2cnn3ncccc23)n1", "read-out": "binding", "concentration": "1 µM", "remaining binding": "66%"}
{"Compound": "Cc1cnc(Nc2ccc(C(=O)N3CCC(N4CCCC4)CC3)cc2)nc1-c1cc2ccccc2s1", "read-out": "binding", "technique": "competition with immobilised ligand", "concentration": "1 µM", "remaining binding": "0.5%"}
{"Compound": "Cc1cnn2ncc(-c3ccnc(N(C)C)n3)c2c1", "read-out": "binding", "concentration": "1 µM", "remaining binding": "86%"}
{"Compound": "CC(=O)N1CCC(c2ccc(C(=O)NC(=N)N)cc2C(F)(F)F)CC1", "read-out": "cell-free assay", "technique": "competition with immobilised ligand", "concentration": "1 µM", "remaining binding": "95%"}
{"Compound": "CC1CCCN1c1nccc(-c2cnn3ncccc23)n1 (centres unmarked)", "read-out": "binding", "concentration": "1 µM", "remaining binding": "90%"}
{"Compound": "CN(C(=O)c1ccccc1)c1cc(N(C)c2ccc3c(c2)CCc2ccc(C(=O)NCCN4CCOCC4)cc2C3=O)ccc1F", "read-out": "cell-free assay", "technique": "competition with immobilised ligand", "concentration": "1 µM", "remaining binding": "100%"}
{"Compound": "CN(C)c1nccc(-c2cnc3ncccn23)n1", "read-out": "binding", "concentration": "1 µM", "remaining binding": "47%"}
{"Compound": "COc1cnc(Nc2cccc(S(N)(=O)=O)c2)nc1N1CCN(c2ccccc2)C(=O)C1", "read-out": "binding", "technique": "competition with immobilised ligand", "concentration": "1 µM", "remaining binding": "68%"}
{"Compound": "N[C@@H]1CCN(c2nccc(-c3cnn4ncccc34)n2)C1", "read-out": "binding", "concentration": "1 µM", "remaining binding": "52%"}
{"Compound": "N#CC1(c2ccccn2)CCN(Cc2cc(C(=O)N3CCCC3)c(=O)n3ccccc23)CC1", "read-out": "cell-free assay", "technique": "competition with immobilised ligand", "concentration": "1 µM", "remaining binding": "100%"}
